In brackets after ≈: the same amount, converted by molar mass.
biological target: T1, Sodium- and chloride-dependent glycine transporter 1 (Homo sapiens, UniProt P48067); assay: Inhibition of [3H]glycine uptake at human glycine transporter 1 expressed in CHO cells by scintillation counter; type: cell-based; settings: not given
T1 sequence (P48067 whole entry): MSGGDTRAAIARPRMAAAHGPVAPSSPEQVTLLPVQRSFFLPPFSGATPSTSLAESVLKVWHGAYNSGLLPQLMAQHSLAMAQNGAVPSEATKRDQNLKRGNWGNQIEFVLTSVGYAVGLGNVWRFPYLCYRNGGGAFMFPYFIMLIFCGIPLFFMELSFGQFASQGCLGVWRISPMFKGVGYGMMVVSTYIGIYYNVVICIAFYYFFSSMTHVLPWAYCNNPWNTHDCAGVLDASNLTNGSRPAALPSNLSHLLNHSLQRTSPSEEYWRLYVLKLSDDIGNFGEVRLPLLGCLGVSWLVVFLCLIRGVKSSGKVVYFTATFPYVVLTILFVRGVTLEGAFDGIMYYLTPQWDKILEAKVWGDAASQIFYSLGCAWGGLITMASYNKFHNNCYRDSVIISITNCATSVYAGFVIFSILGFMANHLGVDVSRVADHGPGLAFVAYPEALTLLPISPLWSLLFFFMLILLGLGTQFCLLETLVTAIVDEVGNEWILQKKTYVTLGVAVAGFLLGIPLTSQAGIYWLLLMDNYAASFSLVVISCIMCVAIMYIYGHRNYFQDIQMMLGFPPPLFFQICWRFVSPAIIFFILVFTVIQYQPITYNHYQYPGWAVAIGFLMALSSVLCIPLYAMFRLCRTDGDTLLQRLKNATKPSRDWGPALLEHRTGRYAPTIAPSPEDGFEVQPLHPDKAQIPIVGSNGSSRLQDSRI

| SMILES | EC50 [µM] |
| --- | --- |
| CC(=O)c1ccc(N2CCN(C(=O)c3cc([N+](=O)[O-])ccc3N(C)C)CC2)c(F)c1 | 0.5 |
| O=C(c1cc([N+](=O)[O-])ccc1N1CCOCC1)N1CCN(c2ccccc2C(F)(F)F)CC1 | 7.1 |
| CC(=O)c1ccc(N2CCN(C(=O)c3cc(C)ccc3N3CCOCC3)CC2)c(F)c1 | > 30 |
| CNc1ccc([N+](=O)[O-])cc1C(=O)N1CCN(c2ccc(C(C)=O)cc2F)CC1 | 1.9 |
| Cc1ccccc1N1CCN(C(=O)c2cc([N+](=O)[O-])ccc2N2CCOCC2)CC1 | > 10 |
| CC(=O)c1ccc(N2CCN(C(=O)c3cc([N+](=O)[O-])ccc3N)CC2)c(F)c1 | > 10 |
| O=C(c1cc([N+](=O)[O-])ccc1N1CCOCC1)N1CCN(c2ccccc2Cl)CC1 | 1.4 |
| CNS(=O)(=O)c1ccc(N2CCOCC2)c(C(=O)N2CCN(c3ccc(C(C)=O)cc3F)CC2)c1 | 0.1 |
| N#Cc1cc(C(F)(F)F)ccc1N1CCN(C(=O)c2cc([N+](=O)[O-])ccc2N2CCOCC2)CC1 | 0.015 |
| CC(=O)c1ccc(N2CCN(C(=O)c3cc(Br)ccc3N3CCOCC3)CC2)c(F)c1 | > 30 |
| O=C(c1cc([N+](=O)[O-])ccc1N1CCOCC1)N1CCN(c2cccc(C(F)(F)F)c2)CC1 | 0.4 |

biological target: T2, Sodium- and chloride-dependent glycine transporter 2 (Homo sapiens, UniProt Q9Y345); assay: Inhibition of [3H]glycine uptake at human glycine transporter 2 expressed in CHO cells by scintillation counter; type: cell-based; settings: not given
T2 sequence (Q9Y345 whole entry): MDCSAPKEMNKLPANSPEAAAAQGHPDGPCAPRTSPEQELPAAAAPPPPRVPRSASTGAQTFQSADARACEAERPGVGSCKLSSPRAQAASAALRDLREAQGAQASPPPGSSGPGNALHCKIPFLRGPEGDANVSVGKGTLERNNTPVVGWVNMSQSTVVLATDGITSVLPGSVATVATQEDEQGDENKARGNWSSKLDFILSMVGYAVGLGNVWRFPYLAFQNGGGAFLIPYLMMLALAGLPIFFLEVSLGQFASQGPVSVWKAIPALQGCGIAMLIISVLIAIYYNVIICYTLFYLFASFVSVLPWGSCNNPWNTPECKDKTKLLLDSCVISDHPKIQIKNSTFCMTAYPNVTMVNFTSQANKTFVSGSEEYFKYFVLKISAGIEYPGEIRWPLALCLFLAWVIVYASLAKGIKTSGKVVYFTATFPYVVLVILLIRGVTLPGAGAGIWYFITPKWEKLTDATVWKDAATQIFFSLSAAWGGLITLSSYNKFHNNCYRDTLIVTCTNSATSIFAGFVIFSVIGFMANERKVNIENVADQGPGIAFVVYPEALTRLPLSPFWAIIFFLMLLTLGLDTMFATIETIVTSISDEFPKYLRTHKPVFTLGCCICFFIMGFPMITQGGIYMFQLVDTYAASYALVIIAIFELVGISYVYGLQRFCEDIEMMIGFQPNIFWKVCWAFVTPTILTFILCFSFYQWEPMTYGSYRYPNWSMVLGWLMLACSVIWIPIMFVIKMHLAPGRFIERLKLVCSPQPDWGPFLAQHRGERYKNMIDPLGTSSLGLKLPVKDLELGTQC
Summary of the method: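 [³H]-glycine uptake inhibition in cells transfected with human GlyT2 cDNA. EC50 is the average of at least two independent experiments.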

| SMILES | EC50 [µM] |
| --- | --- |
| CC(=O)c1ccc(N2CCN(C(=O)c3cc([N+](=O)[O-])ccc3N(C)C)CC2)c(F)c1 | 2 |
| O=C(c1cc([N+](=O)[O-])ccc1N1CCOCC1)N1CCN(c2ccccc2C(F)(F)F)CC1 | > 30 |
| CC(=O)c1ccc(N2CCN(C(=O)c3cc(C)ccc3N3CCOCC3)CC2)c(F)c1 | > 30 |
| CNc1ccc([N+](=O)[O-])cc1C(=O)N1CCN(c2ccc(C(C)=O)cc2F)CC1 | 1.4 |
| Cc1ccccc1N1CCN(C(=O)c2cc([N+](=O)[O-])ccc2N2CCOCC2)CC1 | 14.2 |
| CC(=O)c1ccc(N2CCN(C(=O)c3cc([N+](=O)[O-])ccc3N)CC2)c(F)c1 | 3.3 |
| O=C(c1cc([N+](=O)[O-])ccc1N1CCOCC1)N1CCN(c2ccccc2Cl)CC1 | 11.2 |
| CNS(=O)(=O)c1ccc(N2CCOCC2)c(C(=O)N2CCN(c3ccc(C(C)=O)cc3F)CC2)c1 | > 30 |
| N#Cc1cc(C(F)(F)F)ccc1N1CCN(C(=O)c2cc([N+](=O)[O-])ccc2N2CCOCC2)CC1 | > 30 |
| CC(=O)c1ccc(N2CCN(C(=O)c3cc(Br)ccc3N3CCOCC3)CC2)c(F)c1 | 5.1 |
| O=C(c1cc([N+](=O)[O-])ccc1N1CCOCC1)N1CCN(c2cccc(C(F)(F)F)c2)CC1 | 0.3 |

organism: Homo sapiens; assay: Selectivity ratio of IC50 for human glycine transporter 2 to IC50 for human glycine transporter 1; settings: not given
Summary of the method: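 [³H]-glycine uptake inhibition in cells transfected with human GlyT1 or human GlyT2 cDNA. Each EC50 is the average of at least two independent experiments. Selectivity is the ratio of GlyT2 EC50 to GlyT1 EC50.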

| SMILES | Ratio EC50 |
| --- | --- |
| CNS(=O)(=O)c1ccc(N2CCOCC2)c(C(=O)N2CCN(c3ccc(C(C)=O)cc3F)CC2)c1 | > 300 |
| CC(=O)c1ccc(N2CCN(C(=O)c3cc(Br)ccc3N3CCOCC3)CC2)c(F)c1 | < 0.2 |

system: not listed separately; assay: Aqueous solubility in phosphate buffer at pH 6.5 by lyophilization solubility assay; type: physicochemical; settings: not given
Summary of the method: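 Aqueous solubility was measured at pH 6.5 in a lyophilization solubility assay.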

| SMILES | solubility [µg/mL] |
| --- | --- |
| CNS(=O)(=O)c1ccc(N2CCOCC2)c(C(=O)N2CCN(c3ccc(C(C)=O)cc3F)CC2)c1 | 30 (≈ 59.5 µM) |

system: not listed separately; assay: Membrane permeability by PAMPA; type: ADME; settings: read-out: permeability
Summary of the method: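 PAMPA artificial-membrane permeation, reported as the permeation constant Pe in 10^-6 cm/s.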

| SMILES | Papp [×10⁻⁶ cm/s] |
| --- | --- |
| CNS(=O)(=O)c1ccc(N2CCOCC2)c(C(=O)N2CCN(c3ccc(C(C)=O)cc3F)CC2)c1 | 5.3 |

system: Liver microsomes; assay: Metabolic stability in rat liver microsomes assessed as intrinsic clearance per […] of protein; type: ADME, Microsome; settings: not given
Summary of the method: (§1)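 Intrinsic clearance measured in liver microsomes from rat, mouse or human, expressed per mg microsomal protein.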

| SMILES | clearance [µL/min/mg] |
| --- | --- |
| CNS(=O)(=O)c1ccc(N2CCOCC2)c(C(=O)N2CCN(c3ccc(C(C)=O)cc3F)CC2)c1 | 106 |

system: Liver microsomes; assay: Metabolic stability in human liver microsomes assessed as intrinsic clearance per […] of protein; type: ADME, Microsome; settings: not given; summary of the method: as §1

| SMILES | clearance [µL/min/mg] |
| --- | --- |
| CNS(=O)(=O)c1ccc(N2CCOCC2)c(C(=O)N2CCN(c3ccc(C(C)=O)cc3F)CC2)c1 | 43 |
